Measured values: ChEMBL document CHEMBL3861994, “1,2,3-Triazole-based inhibitors of Porphyromonas gingivalis adherence to oral streptococci and biofilm formation” (Bioorg Med Chem, 2016)

Columns and labels:
[1] = (§1) Inhibition of Porphyromonas gingivalis ATCC 33277 MFA interaction with Streptococcus gordonii DL1(1) antigen 1/2 assessed as inhibition of 5(6)-carboxyfluorescein N-hydroxysuccinimide ester-labeled Porphyromonas gingivalis ATCC 33277 cell adhesion to hexidium iodide-labeled Streptococcus gordonii DL1(1) by measuring inhibition of biofilm formation preincubated with Porphyromonas gingivalis ATCC 33277 for 30 mins followed by addition to Streptococcus gordonii DL1(1) culture measured after 22 hrs by laser scanning confocal microscopy; type: cell-based
Summary of the method: (§2)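 Hexidium iodide-labelled S. gordonii (OD600 0.8 in PBS, pH 7.2) was bound to coverslips for 24 h, anaerobic, 37 °C. Carboxyfluorescein-labelled P. gingivalis (OD600 0.4) was preincubated 30 min at room temperature with compound (0–60 μM final, from 1000X DMSO stock), added, then incubated 22 h anaerobically. After fixation, confocal z-stacks (488/552 nm) were taken. IC50 is 50% reduction of the green/red fluorescence ratio; triplicates, three independent experiments.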

[2] = Cytotoxicity against gingival epithelial cells (unknown origin); type: toxicity, cell-based; settings: epithelial cell
[3] = test system: Streptococcus gordonii; experiment: Growth inhibition of Streptococcus gordonii at 40 uM measured after 24 hrs; settings: read-out: GI
[4] = test system: Porphyromonas gingivalis; experiment: Growth inhibition of Porphyromonas gingivalis at 40 uM measured after 24 hrs
[5] = test system: Streptococcus gordonii; experiment: Growth inhibition of Streptococcus gordonii at 60 uM measured after 24 hrs; settings: read-out: GI
[6] = test system: Porphyromonas gingivalis; experiment: Growth inhibition of Porphyromonas gingivalis at 60 uM measured after 24 hrs
[7] = test system: ATCC 33277; experiment: as §1; type: cell-based; summary of the method: as §2
[8] = test system: Streptococcus gordonii; experiment: Growth inhibition of Streptococcus gordonii at 20 uM measured after 24 hrs; settings: read-out: GI
[9] = test system: Porphyromonas gingivalis; experiment: Growth inhibition of Porphyromonas gingivalis at 20 uM measured after 24 hrs
[10] = test system: Streptococcus gordonii; experiment: Growth inhibition of Streptococcus gordonii at 5 uM measured after 24 hrs; settings: read-out: GI
[11] = test system: Porphyromonas gingivalis; experiment: Growth inhibition of Porphyromonas gingivalis at 5 uM measured after 24 hrs

Compound | IC50 [1] | Activity [2] | further results
COc1ccc(-c2nc(-c3cccc(-n4cc(-c5ccccc5OC)nn4)c3)oc2-c2ccc(OC)cc2)cc1 | 15.4 µM | Toxic | inhibition at 40 µM [3]: 0.8%; growth inhibition (GI) [4]: -6.2%
COc1ccc2cc(-c3cn(-c4ccc(-c5nc(-c6ccc(F)cc6)c(-c6ccc(F)cc6)o5)cc4)nn3)ccc2c1 | 52.2 µM | Toxic | 
Fc1cccc(-c2cn(-c3ccc(-c4nc(-c5ccc(Cl)cc5)c(-c5ccc(Cl)cc5)o4)cc3)nn2)c1 | 15.7 µM | Toxic | 
CCCCCc1ccc(-c2cn(-c3cccc(-c4nc(-c5ccc(OC)cc5)c(-c5ccc(OC)cc5)o4)c3)nn2)cc1 | > 60 µM | Toxic | 
COc1ccc2cc(-c3cn(Cc4nc(-c5ccc(F)cc5)c(-c5ccc(F)cc5)o4)nn3)ccc2c1 | 29.3 µM | Toxic | inhibition at 60 µM [5]: 0.2%; growth inhibition (GI) [6]: -3.3%
Fc1ccc(-c2nc(Cn3cc(-c4cccc(F)c4)nn3)oc2-c2ccc(F)cc2)cc1 | > 60 µM | Toxic | 
COc1ccc2cc(-c3cn(-c4ccc(-c5nc(-c6ccc(Cl)cc6)c(-c6ccc(Cl)cc6)o5)cc4)nn3)ccc2c1 | 32.4 µM | Toxic | 
Fc1ccc(-c2nc(Cn3cc(-c4ccccc4C(F)(F)F)nn3)oc2-c2ccc(F)cc2)cc1 | > 60 µM | Toxic | 
COc1ccccc1-c1cn(-c2ccc(-c3nc(-c4ccc(Cl)cc4)c(-c4ccc(Cl)cc4)o3)cc2)nn1 | 37.3 µM | Toxic | 
Fc1ccc(-c2nc(-c3ccc(-n4cc(-c5cccc(F)c5)nn4)cc3)oc2-c2ccc(F)cc2)cc1 | 51.5 µM | Toxic | 
FC(F)(F)c1ccccc1-c1cn(Cc2nc(-c3ccccc3)c(-c3ccccc3)o2)nn1 | > 60 µM | Toxic | 
COc1ccccc1-c1cn(Cc2nc(-c3ccc(F)cc3)c(-c3ccc(F)cc3)o2)nn1 | > 60 µM | Toxic | 
Brc1ccc(-c2nc(Cn3cc(-c4cccnc4)nn3)oc2-c2ccc(Br)cc2)cc1 | 50.9 µM | Toxic | 
COc1ccccc1-c1cn(Cc2nc(-c3ccc(Br)cc3)c(-c3ccc(Br)cc3)o2)nn1 | 43 µM | Toxic | inhibition at 60 µM [5]: 11.1%; growth inhibition (GI) [6]: -12.4%
Fc1cccc(-c2cn(Cc3nc(-c4ccc(Cl)cc4)c(-c4ccc(Cl)cc4)o3)nn2)c1 | > 60 µM | Toxic | 
Fc1ccc(-c2nc(-c3ccc(-n4cc(-c5ccccc5C(F)(F)F)nn4)cc3)oc2-c2ccc(F)cc2)cc1 | 12.8 µM | Toxic | inhibition at 40 µM [3]: -11%; growth inhibition (GI) [4]: 0.1%
FC(F)(F)c1ccccc1-c1cn(-c2ccc(-c3nc(-c4ccc(Cl)cc4)c(-c4ccc(Cl)cc4)o3)cc2)nn1 | 25.1 µM | Toxic | 
COc1ccc2cc(-c3cn(Cc4nc(-c5ccc(Cl)cc5)c(-c5ccc(Cl)cc5)o4)nn3)ccc2c1 | 5.3 µM | Toxic | inhibition at 60 µM [5]: -3.8%; growth inhibition (GI) [6]: 0.3%
Fc1ccc(-c2nc(Cn3cc(-c4cccnc4)nn3)oc2-c2ccc(F)cc2)cc1 | 59.8 µM | Toxic | 
CCCCCc1ccc(-c2cn(Cc3nc(-c4ccccc4)c(-c4ccccc4)o3)nn2)cc1 | 35.5 µM | Toxic | inhibition at 60 µM [5]: 6.6%; growth inhibition (GI) [6]: -14.5%
COc1ccc2cc(-c3cn(Cc4nc(-c5ccccc5)c(-c5ccccc5)o4)nn3)ccc2c1 | > 60 µM | Toxic | 
Fc1cccc(-c2cn(Cc3nc(-c4ccccc4)c(-c4ccccc4)o3)nn2)c1 | > 60 µM | Toxic | 
Fc1cccc(-c2cn(-c3cccc(-c4nc(-c5ccc(Br)cc5)c(-c5ccc(Br)cc5)o4)c3)nn2)c1 | 5 µM | Toxic | inhibition at 5 µM [10]: -5.7%; growth inhibition (GI) [11]: -4.3%
COc1ccc(-c2nc(-c3cccc(-n4cc(-c5cccnc5)nn4)c3)oc2-c2ccc(OC)cc2)cc1 | 57.7 µM | Toxic | 
c1ccc(Oc2ccc(-c3cn(Cc4nc(-c5ccccc5)c(-c5ccccc5)o4)nn3)cc2)cc1 | > 60 µM | Toxic | 
COc1ccc(-c2nc(-c3cccc(-n4cc(-c5cccc(F)c5)nn4)c3)oc2-c2ccc(OC)cc2)cc1 | 5.9 µM | Toxic | inhibition at 40 µM [3]: -9.1%; growth inhibition (GI) [4]: -2.6%
FC(F)(F)c1ccccc1-c1cn(Cc2nc(-c3ccc(Cl)cc3)c(-c3ccc(Cl)cc3)o2)nn1 | 56.7 µM | Toxic | 

Second part, led by results:

IC50 [1] | Compound | Activity [2] | further results
> 60 µM | COc1ccccc1-c1cn(Cc2nc(-c3ccccc3)c(-c3ccccc3)o2)nn1 | Toxic | 
56.8 µM | COc1ccccc1-c1cn(Cc2nc(-c3ccc(Cl)cc3)c(-c3ccc(Cl)cc3)o2)nn1 | Toxic | inhibition at 60 µM [5]: 6.6%; growth inhibition (GI) [6]: -19.6%
20.3 µM | COc1ccc2cc(-c3cn(-c4cccc(-c5nc(-c6ccc(Br)cc6)c(-c6ccc(Br)cc6)o5)c4)nn3)ccc2c1 | Toxic | 
27 µM | COc1ccc(-c2nc(-c3cccc(-n4cc(-c5ccccc5C(F)(F)F)nn4)c3)oc2-c2ccc(OC)cc2)cc1 | Toxic | inhibition at 40 µM [3]: -9.7%; growth inhibition (GI) [4]: -1.6%
15 µM | COc1ccccc1-c1cn(-c2cccc(-c3nc(-c4ccc(Br)cc4)c(-c4ccc(Br)cc4)o3)c2)nn1 | Toxic | inhibition [7]: Dose-dependent effect; inhibition at 40 µM [3]: 10.5%; growth inhibition (GI) [4]: 4.3%
> 60 µM | c1ccc(-c2nc(Cn3cc(-c4cccnc4)nn3)oc2-c2ccccc2)cc1 | Toxic | 
40.9 µM | Clc1ccc(-c2nc(-c3ccc(-n4cc(-c5cccnc5)nn4)cc3)oc2-c2ccc(Cl)cc2)cc1 | Toxic | 
15.2 µM | FC(F)(F)c1ccccc1-c1cn(-c2cccc(-c3nc(-c4ccc(Br)cc4)c(-c4ccc(Br)cc4)o3)c2)nn1 | Toxic | inhibition at 40 µM [3]: 2%; growth inhibition (GI) [4]: -0.6%
31 µM | Brc1ccc(-c2nc(-c3cccc(-n4cc(-c5cccnc5)nn4)c3)oc2-c2ccc(Br)cc2)cc1 | Toxic | 
> 56.3 µM | Cc1ccccc1-c1cn(Cc2nc(-c3ccccc3)c(-c3ccccc3)o2)nn1 | Toxic | 
13 µM | COc1ccc(-c2nc(-c3cccc(-n4cc(-c5ccc6cc(OC)ccc6c5)nn4)c3)oc2-c2ccc(OC)cc2)cc1 | Toxic | inhibition at 20 µM [8]: -1.3%; growth inhibition (GI) [9]: 3%
7.7 µM | COc1ccccc1-c1cn(-c2ccc(-c3nc(-c4ccc(F)cc4)c(-c4ccc(F)cc4)o3)cc2)nn1 | Toxic | inhibition at 20 µM [8]: -7.8%; growth inhibition (GI) [9]: -0.5%
47.4 µM | COc1ccc(-c2nc(-c3cccc(-n4cc(-c5cc(C(F)(F)F)cc(C(F)(F)F)c5)nn4)c3)oc2-c2ccc(OC)cc2)cc1 | Toxic | 
> 60 µM | FC(F)(F)c1ccccc1-c1cn(Cc2nc(-c3ccc(Br)cc3)c(-c3ccc(Br)cc3)o2)nn1 | Toxic | 
> 60 µM | Clc1ccc(-c2nc(Cn3cc(-c4cccnc4)nn3)oc2-c2ccc(Cl)cc2)cc1 | Toxic | 
> 60 µM | Fc1ccc(-c2cn(Cc3nc(-c4ccccc4)c(-c4ccccc4)o3)nn2)cc1 | Toxic | 
36.9 µM | CC(C)CCNc1nc(NCCC(C)C)nc(-c2cn(Cc3nc(-c4ccccc4)c(-c4ccccc4)o3)nn2)n1 | Toxic | inhibition at 60 µM [5]: 6.8%; growth inhibition (GI) [6]: 72.8%
> 60 µM | Fc1cccc(-c2cn(Cc3nc(-c4ccc(Br)cc4)c(-c4ccc(Br)cc4)o3)nn2)c1 | Toxic | 
33.4 µM | COc1ccc2cc(-c3cn(Cc4nc(-c5ccc(Br)cc5)c(-c5ccc(Br)cc5)o4)nn3)ccc2c1 | Toxic | inhibition at 60 µM [5]: -8.6%; growth inhibition (GI) [6]: -9.9%
> 60 µM | COc1ccc(-c2nc(-c3cccc(-n4cc(-c5ccc(Oc6ccccc6)cc5)nn4)c3)oc2-c2ccc(OC)cc2)cc1 | Toxic | 
53 µM | COc1ccc(-c2nc(-c3cccc(-n4cc(-c5ccc(F)cc5)nn4)c3)oc2-c2ccc(OC)cc2)cc1 | Toxic | inhibition at 40 µM [3]: -22.1%; growth inhibition (GI) [4]: -14.6%
25.6 µM | Fc1ccc(-c2nc(-c3ccc(-n4cc(-c5cccnc5)nn4)cc3)oc2-c2ccc(F)cc2)cc1 | Toxic | 
> 60 µM | FC(F)(F)c1cc(-c2cn(Cc3nc(-c4ccccc4)c(-c4ccccc4)o3)nn2)cc(C(F)(F)F)c1 | Toxic | 
